The record followed here is paper PMC10286098 (ACS Omega, 2023).

The structures appear in SMILES notation. Several values for one entry are separate records, joined by “and”; a condition that tells them apart may be missing. Equal entries are not always repeated. Where two headings read alike, the source gives them in different places.

The test system of one data set is MRC-5 cells. To be noted: MRC-5 normal lung cells, WST-1, mean ± standard error.
Another data set concerns the target hDHODH (Homo sapiens, UniProt Q02127). Briefly: hDHODH fluorescence-based. In kind it is biochemical. The following applies: for IC50: IC50 over hDHODH, fluorescence-based assay, 10-dose, 3-fold dilution from 10 μM; for fold of the reported DHODH inhibitory activity of Leflunomide: versus Leflunomide 600 nM. The procedure, abridged: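 Contract-run assay in which human DHODH oxidizes L-DHO to orotate, coupled to resazurin conversion to resorufin. Test compounds were run as 10 doses in singlet, with 3-fold dilutions from 10 μM. Reactions ran 60 min at room temperature. Orotate stop mix (5 mM final) was added, then resorufin fluorescence was read.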

The mark [1] stands for this setting: A549 cells, WST-1, 24 h, mean ± standard error.
Setting [2] is: H1299 cells, WST-1, 24 h, mean ± standard error.
Where [3] appears, read: H1975 cells, WST-1, 24 h, mean ± standard error.

hDHODH, sequence (Q02127 whole entry): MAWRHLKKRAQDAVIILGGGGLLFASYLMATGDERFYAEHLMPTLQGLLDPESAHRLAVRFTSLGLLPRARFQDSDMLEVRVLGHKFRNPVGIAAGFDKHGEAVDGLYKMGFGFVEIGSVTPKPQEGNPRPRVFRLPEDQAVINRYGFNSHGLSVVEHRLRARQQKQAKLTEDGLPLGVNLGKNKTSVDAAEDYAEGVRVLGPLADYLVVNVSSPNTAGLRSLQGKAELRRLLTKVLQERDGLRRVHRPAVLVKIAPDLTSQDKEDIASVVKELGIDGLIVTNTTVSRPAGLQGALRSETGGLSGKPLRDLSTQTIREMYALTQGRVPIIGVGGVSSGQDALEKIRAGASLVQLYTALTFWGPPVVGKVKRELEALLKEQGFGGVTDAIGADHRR

As for `COc1ccc(-c2ccc3[nH]cc(C(=O)Nc4cccc(C(F)(F)F)c4)c3c2)cc1` [4b, 5-(4-Methoxyphenyl)-N-(3-(trifluoromethyl)phenyl)-1H-indole-3-carboxamide], the TC50 was found to be 17 ± 0.5 µM in the data set on A549 cells (setting [1]), 17 ± 0.3 µM with H1299 cells (setting [2]) and 35 ± 4.0 µM with H1975 cells (setting [3]).
Taken in the same sequence, the figures for `O=C(Nc1cccc(C(F)(F)F)c1)c1c[nH]c2ccc(Nc3ccc(O)cc3)cc12` [5a, 5-((4-Hydroxyphenyl)amino)-N-(3-(trifluoromethyl)phenyl)-1H-indole-3-carboxamide] were 32 ± 0.9 µM, 33 ± 0.7 µM and 33 ± 2.0 µM.
In the case of `O=C(Nc1cccc(C(F)(F)F)c1)c1c[nH]c2ccc(Nc3cccc([N+](=O)[O-])c3)cc12` [5d, 5-((3-Nitrophenyl)amino)-N-(3-(trifluoromethyl)phenyl)-1H-indole-3-carboxamide], the TC50 was found to be 16 ± 0.4 µM in the data set with A549 cells (setting [1]), 18 ± 0.5 µM with H1299 cells (setting [2]) and 29 ± 4.0 µM in the data set with H1975 cells (setting [3]).
Turning to `Cc1oncc1C(=O)Nc1ccc(C(F)(F)F)cc1` [Leflunomide, reference compound], the TC50 with A549 cells was 100 < TC50 <300 μM; with H1299 cells, 300 < μM; in the data set on H1975 cells it was 100 < μM; with MRC-5 cells, 300 < μM.
As to `CNC(=O)c1cc(Oc2ccc(NC(=O)Nc3ccc(Cl)c(C(F)(F)F)c3)c(F)c2)ccn1` [Regorafenib, reference compound], the “decrease of cell viability” value in the data set on A549 cells (A549, 100 μM, 24 h, preliminary screening (Figure S1)) was “more than 50%”; in the data set with H1299 cells (H1299, 100 μM, 24 h, preliminary screening (Figure S1)), “more than 50%”; in the data set with H1975 cells (H1975, 100 μM, 24 h, preliminary screening (Figure S1)) it was “more than 50%”. The TC50 in the data set with A549 cells (setting [1]) is 13 ± 0.8 µM; in the data set with H1299 cells (setting [2]), 10 ± 0.4 µM; in the data set on H1975 cells (setting [3]) it was 16 ± 0.5 µM; in the data set with MRC-5 cells it was 18 ± 2.0 µM.
As a reminder, the IC50 is the concentration at which inhibition is half-maximal. With `O=C(Nc1cccc(C(F)(F)F)c1)c1c[nH]c2ccc(Br)cc12` [compound 3, 5-Bromo-N-(3-(trifluoromethyl)phenyl)-1H-indole-3-carboxamide], the IC50 against hDHODH was found to be 0.195 µM. The “fold of the reported DHODH inhibitory activity of Leflunomide” value at hDHODH is reported as 3 fold. Further, the TC50 in the data set on A549 cells (setting [1]) is 22 ± 1.0 µM; in the data set with H1299 cells (setting [2]), 27 ± 0.8 µM; in the data set with H1975 cells (setting [3]), 28 ± 2.0 µM; in the data set with MRC-5 cells, 45 ± 8.0 µM.
Regarding `O=C(Nc1cccc(C(F)(F)F)c1)c1c[nH]c2ccc(-c3cccc(CN4CCOCC4)c3)cc12` [compound 4a, 5-(3-(Morpholinomethyl)phenyl)-N-(3-(trifluoromethyl)phenyl)-1H-indole-3-carboxamide], the IC50 against hDHODH is 1.2 µM and 1.21 µM. For the same molecule, the TC50 in the data set on A549 cells (setting [1]) came to 13 ± 0.3 µM; with H1299 cells (setting [2]), 13 ± 0.1 µM; with H1975 cells (setting [3]) it was 23 ± 2.0 µM; with MRC-5 cells it was 17 ± 3.0 µM.
As to `COc1ccc(Nc2ccc3[nH]cc(C(=O)Nc4cccc(C(F)(F)F)c4)c3c2)cc1OC` [compound 5b, 5-((3,4-Dimethoxyphenyl)amino)-N-(3-(trifluoromethyl)phenyl)-1H-indole-3-carboxamide], the TC50 with A549 cells (setting [1]) worked out at 19 ± 0.4 µM; with H1299 cells (setting [2]) it was 16 ± 0.6 µM; with H1975 cells (setting [3]) it was 25 ± 5.0 µM.
Molecule `O=C(Nc1cccc(C(F)(F)F)c1)c1c[nH]c2ccc(Nc3ccc([N+](=O)[O-])cc3)cc12` [compound 5c, 5-((4-Nitrophenyl)amino)-N-(3-(trifluoromethyl)phenyl)-1H-indole-3-carboxamide] displayed a 50% inhibitory concentration (IC50) against hDHODH of 0.421 µM. Besides, at hDHODH, the “fold of the reported DHODH inhibitory activity of Leflunomide” value was 1.5 fold. Also, the TC50 in the data set on A549 cells (setting [1]) was found to be 11 ± 0.5 µM; in the data set on H1299 cells (setting [2]), 11 ± 0.3 µM; in the data set on H1975 cells (setting [3]), 15 ± 1.0 µM; in the data set with MRC-5 cells, 17 ± 0.3 µM.
